From ChEMBL document CHEMBL3992521, “Pyrimidinyl Biphenylureas: Identification of New Lead Compounds as Allosteric Modulators of the Cannabinoid Receptor CB1” (J Med Chem, 2017)
Active and inactive are the calls of the source. No cut-off for these calls is given here.

Columns and labels:
[1] = biological target: Cannabinoid receptor 1 (Homo sapiens) (UniProt P21554); test: Positive allosteric modulation of CB1 receptor (unknown origin) expressed in HEK293T cell membranes assessed as increase in [3H]CP55,940 binding by liquid scintillation counting method
Sequence of Cannabinoid receptor 1 (Homo sapiens) (P21554 whole entry): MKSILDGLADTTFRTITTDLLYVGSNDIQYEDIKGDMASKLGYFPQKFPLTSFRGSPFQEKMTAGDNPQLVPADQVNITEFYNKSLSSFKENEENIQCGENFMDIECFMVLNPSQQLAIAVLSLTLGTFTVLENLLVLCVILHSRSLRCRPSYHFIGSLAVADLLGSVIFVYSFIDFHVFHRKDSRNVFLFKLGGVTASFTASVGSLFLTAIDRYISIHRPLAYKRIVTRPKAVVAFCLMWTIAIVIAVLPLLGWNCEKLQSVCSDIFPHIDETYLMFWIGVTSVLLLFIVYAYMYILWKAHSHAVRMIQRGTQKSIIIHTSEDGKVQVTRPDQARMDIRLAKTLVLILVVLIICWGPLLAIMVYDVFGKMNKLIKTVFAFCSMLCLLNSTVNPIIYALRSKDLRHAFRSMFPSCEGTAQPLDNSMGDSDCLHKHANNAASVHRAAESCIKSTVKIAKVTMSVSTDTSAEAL
Procedure, shortened: (§1)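 Membranes from HEK293T cells transiently expressing CB1 (harvested 24 h post-transfection) incubated with 0.5 nM [3H]CP55,940 and at least nine modulator concentrations (100 pM–100 µM) in TME buffer pH 7.4 with 0.2% fatty acid-free BSA; nonspecific binding with 1 µM unlabeled CP55,940; filtration. KB and cooperativity α from nonlinear regression; duplicate, ≥3 experiments, 95% confidence limits.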

[2] = biological target: Cannabinoid receptor 1 (Homo sapiens) (UniProt P21554); test: Positive allosteric modulation of CB1 receptor (unknown origin) expressed in HEK293T cell membranes assessed as increase in [3H]CP55,940 binding up to 32 uM by liquid scintillation counting method; procedure, shortened: as §1
[3] = biological target: Cannabinoid receptor 1 (Homo sapiens) (UniProt P21554); test: Positive allosteric modulation of CB1 receptor (unknown origin) expressed in HEK293T cell membrane assessed as ERK1/2 phosphorylation in presence of beta-arrestin1 siRNA at 10 uM incubated for 5 mins by Western blot method; type: cell-based
Procedure, shortened: (§2)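 CB1-transfected HEK293T cells carried control, β-arrestin 1 or β-arrestin 2 siRNA, or were pretreated 12 h at 37 °C with PTX 5 ng/mL. They were then washed and given allosteric modulator 10 μM alone for 5 min, with DMSO vehicle as control. ERK1/2 phosphorylation was read by Western blot of 13 µg lysate protein using phospho- and total p44/42 antibodies.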

[4] = biological target: Cannabinoid receptor 1 (Homo sapiens) (UniProt P21554); test: Positive allosteric modulation of CB1 receptor (unknown origin) expressed in HEK293T cell membrane assessed as increase in beta-arrestin mediated ERK1/2 phosphorylation at 10 uM in presence of G-protein sensitive pertussis toxin incubated for 5 mins by Western blot method; type: cell-based; procedure, shortened: as §2
[5] = biological target: Cannabinoid receptor 1 (Homo sapiens) (UniProt P21554); test: Allosteric modulation at CB1 receptor (unknown origin) expressed in HEK293T cell membranes assessed as inhibition of CP55,940 induced [35S]GTPgammaS binding after 1 hr by liquid scintillation counting method; type: functional
Procedure, shortened: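 HEK293T cells transiently transfected with CB1 (calcium phosphate), membranes harvested 24 h later; 7.5 µg membrane incubated 1 h at 30 °C with CP55,940 1 µM, 0.1 nM [35S]GTPγS, 5 µM GDP, 0.1% BSA in Tris-HCl pH 7.4/MgCl2/EGTA/NaCl buffer, varying modulator concentrations. Nonspecific binding with 10 µM unlabeled GTPγS; filtration. Expressed as % of CP55,940 signal; duplicate, ≥3 independent experiments.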

SMILES | Kb [1] | other results
O=C(Nc1ccc(C(=O)O)cc1)Nc1cccc(-c2nccc(N3CCCC3)n2)c1 |  | Activity [1]: inactive; Activity [2]: inactive
N#Cc1ccc(NC(=O)Nc2cccc(-c3nccc(N4CCCC4)n3)c2)cc1 | 0.0491 µM | Activity [3]: Active; Activity [4]: Active; inhibition [5]: Dose-dependent effect
N#Cc1ccc(NC(=O)Nc2cccc(-c3nccc(NC4CC4)n3)c2)cc1 | 0.0977 µM | 
CN(C)c1nccc(-c2cccc(NC(=O)Nc3cccc(F)c3)c2)n1 | 0.967 µM | 
CN(C)c1ccnc(-c2cccc(NC(=O)Nc3ccc(F)cc3)c2)n1 | 1.22 µM | 
O=C(Nc1ccc(Cl)cc1)Nc1cccc(-c2cccc(N3CCCC3)n2)c1 |  | Activity [3]: Active; inhibition [5]: Dose-dependent effect
CN(C)c1ccnc(-c2cccc(NC(=O)Nc3ccc(C(F)(F)F)cc3)c2)n1 | 0.144 µM | 
CCN(CC)c1ccnc(-c2cccc(NC(=O)Nc3ccc(C#N)cc3)c2)n1 | 0.0696 µM | inhibition [5]: Dose-dependent effect
CN(C)c1nccc(-c2cccc(NC(=O)Nc3ccc(C#N)cc3)c2)n1 | 0.417 µM | 
CN(C)c1nccc(-c2cccc(NC(=O)Nc3ccc(I)cc3)c2)n1 | 0.965 µM | 
O=C(Nc1ccc(O)cc1)Nc1cccc(-c2nccc(N3CCCC3)n2)c1 |  | Activity [1]: inactive; Activity [2]: inactive
CN(C)c1ccnc(-c2cccc(NC(=O)Nc3ccc(C#N)cc3)c2)n1 | 0.313 µM | 
CCN(C)c1ccnc(-c2cccc(NC(=O)Nc3ccc(C#N)cc3)c2)n1 | 0.207 µM | 
N#Cc1ccc(NC(=O)Nc2cccc(-c3ccnc(N4CCCC4)n3)c2)cc1 | 0.168 µM | Activity [3]: Active; Activity [4]: Active; inhibition [5]: Dose-dependent effect
CN(C)c1ccnc(-c2cccc(NC(=O)Nc3cccc(F)c3)c2)n1 | 0.67 µM | 
CN(C)c1nccc(-c2cccc(NC(=O)Nc3ccc(F)cc3)c2)n1 | 1.12 µM | 

The next lines start with results.

Kb [1] | SMILES | other results
0.102 µM | O=C(Nc1ccc(Br)cc1)Nc1cccc(-c2nccc(N3CCCC3)n2)c1 | 
0.227 µM | O=C(Nc1ccc(Cl)cc1)Nc1cccc(-c2ccnc(N3CCCC3)n2)c1 | inhibition [5]: Dose-dependent effect
2.11 µM | CC(=O)c1ccc(NC(=O)Nc2cccc(-c3nccc(N4CCCC4)n3)c2)cc1 | 
1.98 µM | N#Cc1cccc(NC(=O)Nc2cccc(-c3nccc(N4CCCC4)n3)c2)c1 | 
0.463 µM | CCOC(=O)c1ccc(NC(=O)Nc2cccc(-c3nccc(N4CCCC4)n3)c2)cc1 | 
0.395 µM | O=C(Nc1ccc(Br)cc1)Nc1cccc(-c2ccnc(N3CCCC3)n2)c1 | 
0.0664 µM | N#Cc1ccc(NC(=O)Nc2cccc(-c3nccc(N4CCCCC4)n3)c2)cc1 | 
1.83 µM | COc1ccc(NC(=O)Nc2cccc(-c3nccc(N4CCCC4)n3)c2)cc1 | 
0.223 µM | O=C(Nc1ccc(F)cc1)Nc1cccc(-c2nccc(N3CCCC3)n2)c1 | 
0.196 µM | O=C(Nc1ccc(F)cc1)Nc1cccc(-c2ccnc(N3CCCC3)n2)c1 | 
0.211 µM | N#Cc1ccc(NC(=O)Nc2cccc(-c3nccc(N4CCC4)n3)c2)cc1 | 
0.997 µM | CN(C)c1ccnc(-c2cccc(NC(=O)Nc3ccc(I)cc3)c2)n1 | 
0.264 µM | O=C(Nc1ccc(Cl)cc1)Nc1cccc(-c2nccc(N3CCCC3)n2)c1 | inhibition [5]: Dose-dependent effect
